Results of several laboratories.
Target: Insulin receptor-related protein (INSRR, Homo sapiens, UniProt P14616)

| SMILES | test | setting | remaining binding [%] |
| --- | --- | --- | --- |
| N[C@@H]1CCN(c2nccc(-c3cnn4ncccc34)n2)C1 | binding | 1 µM | 100 |
| Cc1cnc(Nc2ccc(C(=O)N3CCC(N4CCCC4)CC3)cc2)nc1-c1cc2ccccc2s1 | binding, competition with immobilised ligand | 1 µM | 44 |
| CN(CCCC(F)(F)F)c1nccc(-c2cnn3ncccc23)n1 | binding | 1 µM | 100 |
| COc1ncc2cc3ccccc3nc2c1C#N | cell-free assay, competition with immobilised ligand | 5 µM | 100 |
| O=C1CCc2cc(Nc3cc(OC4CCOCC4)c([N+](=O)[O-])cc3Cl)ccc2N1 | cell-free assay, competition with immobilised ligand | 1 µM | 100 |
| O=C(Nc1c[nH]nc1C(=O)NC1CCNCC1)c1cc(F)cc(F)c1 | binding, competition with immobilised ligand | 1 µM | 92 |
| c1cncc(-c2cccc(Nc3nccc(NC4CCCCC4)n3)c2)c1 | binding, competition with immobilised ligand | 10 µM | 74 |
| Cc1cnn2ncc(-c3ccnc(N(C)C)n3)c2c1 | binding | 1 µM | 97 |
| CCOCCn1cc(C(=O)Nc2ccc(-n3nc(-c4cccnc4)cc3C(F)(F)F)cn2)ccc1=O | cell-free assay, competition with immobilised ligand | 1 µM | 100 |
| O=C(NCCCN1CCOCC1)c1ccc(Nc2nccc(-c3cc4ccccc4s3)n2)cc1 | binding, competition with immobilised ligand | 1 µM | 100 |
| FC(F)(F)Oc1cccc(-c2cnc3ccc(-c4ccncc4)nn23)c1 | cell-free assay, competition with immobilised ligand | 5 µM | 96 |
| O=C(Nc1cnc(Oc2ccc(F)cc2)nc1)N1CCc2ncccc2[C@@H]1c1ccc(F)cc1 | cell-free assay, competition with immobilised ligand | 1 µM | 84 |
| CCN1CCN(Cc2ccc(C(=O)Nc3ccc(C)c(Oc4ccc5c(c4)CC(=O)N5)c3)cc2C(F)(F)F)CC1 | binding, competition with immobilised ligand | 1 µM | 93 |
| C[C@H]1CCN(c2nccc(-c3cnn4ncccc34)n2)C1 | binding | 1 µM | 98 |
| NS(=O)(=O)c1cc(NC(=O)C2(c3ccccc3Cl)CC2)ccc1Oc1cccc(Cl)c1 | cell-free assay, competition with immobilised ligand | 1 µM | 95 |
| O=C(NCCCN1CCOCC1)c1ccc(Nc2ncc(Cl)c(-c3ccc(Cl)s3)n2)cc1 | binding, competition with immobilised ligand | 1 µM | 59 |
| CNC(=O)Nc1ccc2c(c1)CC[C@@]21OC(=O)N(CC(=O)N(Cc2ccc(F)cc2)[C@@H](C)C(F)(F)F)C1=O | cell-free assay, competition with immobilised ligand | 1 µM | 96 |
| C[C@@H](c1ccc(-n2cnc3c(N)ncnc32)cc1)N1CCc2nn(C)c(Cc3ccccc3)c2C1=O | binding, competition with immobilised ligand | 0.1 µM | 91 |
| CN(C)c1nccc(-c2cnn3ncccc23)n1 | binding | 1 µM | 92 |
| COc1cc(-c2cn(C3CCc4ccccc4N(CC(F)(F)F)C3=O)nn2)ccc1-n1ccc(C)n1 (stereo not shown) | cell-free assay, competition with immobilised ligand | 1 µM | 100 |
| CN(c1nccc(-c2cnn3ncccc23)n1)C1CC1 | binding | 1 µM | 100 |
| CNC(=O)[C@@H]1CC[C@@H](n2c(-c3ccc4cnccc4c3)nc3ccc(C(=O)NCc4cccc(C(N)=O)c4)cc32)C1 | binding, competition with immobilised ligand | 1 µM | 92 |
